Rows were chosen to be rich in hits. Some 2.2% of all compounds tested hit in one or more screens of this group.
V-ATPase pHluor: regulators of yeast V-ATPase proton pumping, primary screen, pHLuorin cytosolic pH fluorescence. S. cerevisiae. response, % at 10 µM. 350,000 compounds, 0.37% hits. AID 504577, 2011; in the data active means response mostly above about 7.3%, no sharp cut-off; inactive means mostly below about 5.4%; further: actives read high
GAA850 FXN act: FXN promoter activators, primary screen, cell-based, luciferase luminescence, HEK293 lucGAA850. HEK293 lucGAA850 FXN promoter luciferase reporter, 24 h; percent of 10 µM SAHA response. activation, % at 6 µM. 360,000 compounds, 0.56% hits. AID 540364, 2011;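 active means activation above the average of all compounds screened plus 3 SD, cutoff fixed separately per campaign, cut at about 7.5% in these data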;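 further: 0% = DMSO wells and 100% = 10 µM SAHA wells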
NR2E3 ag-1: inhibitors of NR2E3-RetCOR corepressor binding, primary screen, NR2E3 agonist project, biochemical, TR-FRET, GST-NR2E3, biotin-RetCOR; Photoreceptor-specific nuclear receptor (Homo sapiens), Q9Y5X4; 1536-well; inhibition of corepressor binding, % at 4.78 µM; 320,000 compounds, 0.12% hits; AID 2300, 2010;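 active means percent inhibition above the cutoff of mean plus 3 SD of all tested compounds, set per screening campaign, cut at about 20% in these data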;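 further: 0% = DMSO wells and 100% = biotin wells as full block of FRET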
Target sequence (Q9Y5X4 whole entry, looked up): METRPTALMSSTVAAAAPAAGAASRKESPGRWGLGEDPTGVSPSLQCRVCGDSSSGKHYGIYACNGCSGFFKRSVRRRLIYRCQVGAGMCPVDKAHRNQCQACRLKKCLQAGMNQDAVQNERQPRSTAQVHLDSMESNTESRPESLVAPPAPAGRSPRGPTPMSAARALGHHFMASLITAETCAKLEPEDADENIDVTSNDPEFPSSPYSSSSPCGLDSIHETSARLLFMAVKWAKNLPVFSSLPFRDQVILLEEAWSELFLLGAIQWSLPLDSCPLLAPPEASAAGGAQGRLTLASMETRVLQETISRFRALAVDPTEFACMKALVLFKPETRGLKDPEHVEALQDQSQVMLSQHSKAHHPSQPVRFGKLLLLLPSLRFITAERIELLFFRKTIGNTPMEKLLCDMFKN
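Material: NR2E3–RetCOR corepressor complex | Quantity: 1.35 nM GST-tagged NR2E3 final | Schedule: 5 h at 4 °C | Replication: Singlicate compound wells | Reagent: RetCOR corepressor, biotinylated, 7 nM | Controls: Biotin wells as high control, 0.6% DMSO wells as low control | Signal: TR-FRET, Eu(K)-anti-GST donor, streptavidin-D2 acceptor, ex 340, em 617/671 nm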
GalR3 antagonist: GalR3 antagonists in HEK293 cells, primary screen, cell-based, fluorescence readout; HEK293 GalR3-CNG cAMP membrane potential fluorescence; galR3 body fused to GalR1 C-terminus; inhibition, % at 3 µM; 360,000 compounds, 0.44% hits;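 active means inhibition above the screen-wide average plus 3 SD, cut at about 13% in these data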;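 further: forskolin and galanin both at EC90 stimulate the cells; cAMP rise reported by CNG channel membrane potential dye signal; 0% = forskolin plus galanin with DMSO and 100% = forskolin alone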
Target sequence (O60755 1-299 limits assumed): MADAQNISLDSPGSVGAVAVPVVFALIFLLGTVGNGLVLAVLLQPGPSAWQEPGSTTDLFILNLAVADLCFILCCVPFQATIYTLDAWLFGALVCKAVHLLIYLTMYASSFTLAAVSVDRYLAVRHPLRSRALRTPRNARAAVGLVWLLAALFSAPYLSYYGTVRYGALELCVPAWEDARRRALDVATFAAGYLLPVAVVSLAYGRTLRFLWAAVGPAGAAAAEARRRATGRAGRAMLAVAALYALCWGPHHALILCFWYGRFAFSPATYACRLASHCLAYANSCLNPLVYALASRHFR
HIV Env fusion: inhibitors of HIV-1 Env-driven cell-cell fusion, primary screen, HeLa-JRFL effector, CEM21 target cells, luciferase | inhibition, % at 12.3 µM | AID 651610, 2012 | 360,000 compounds, 1.1% hits;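 active means mean replicate inhibition score of at least 50 and every replicate individually at or above 50; inconclusive means only one of the two criteria met; inactive means mean below 50 and not all replicates reaching 50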;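 further: 0% = plate neutral controls and 100% = maraviroc near 300 nM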
NR2E3 ag-2: NR2E3 agonists in two-hybrid cells, primary screen, cell-based, luminescence, CHO-S, Gal4-NCOR/VP16-NR2E3. Photoreceptor-specific nuclear receptor (Homo sapiens), Q9Y5X4. AID 602229, 2012. inhibition of corepressor binding, % at 3.98 µM. luciferase. 360,000 compounds, 0.35% hits;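 active means inhibition above the mean of all tested compounds plus 3 SD, cut at about 70% in these data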;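 further: 0% = DMSO with NR2E3 transfected cells and 100% = cells lacking NR2E3 construct; higher means lower luciferase signal from less NR2E3 corepressor binding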
GAA30 counter: GAA30 FXN promoter activators, confirmation, counter-screen for GAA850 frataxin promoter activator project, cell-based, luminescence, HEK293, lucGAA30, triplicate; shares compounds with GAA850 FXN act; HEK293 lucGAA30 FXN promoter luciferase, 24 h; DMSO = 0%, 5 µM ipriflavone = 100%; activation, % at 6 µM; 1,900 compounds, 66% hits;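 active means mean activation above the mean of solvent-only control wells plus 3 SD, cut at about 22% in these data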;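 further: counterscreen of GAA850 promoter hits where activity marks nonselective or luminescence artifacts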
FXN GAA850 conf: FXN GAA850 promoter activators in reporter cells, confirmation, cell-based, luminescence, HEK293 lucGAA850, triplicate; HEK293 lucGAA850 FXN promoter luciferase reporter, 24 h; 100% = activation by SAHA; activation, % at 6 µM; AID 588351, 2011; shares compounds with GAA850 FXN act; 1,900 compounds, 86% hits;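 active means mean activation above a set limit taken from the primary screen, cut at about 8% in these data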;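 further: 0% = DMSO wells and 100% = 10 µM SAHA wells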
Numbers without * were called inactive; ? = inconclusive; nt = no result given; [ ] = another dose, or the depositor's remark.

SMILES	V-ATPase pHluor	GAA850 FXN act	NR2E3 ag-1	GalR3 antagonist	HIV Env fusion	NR2E3 ag-2	GAA30 counter	FXN GAA850 conf
Cc1ccc2nc(N/N=C/c3ccco3)cc(C)c2c1	4	8.2*	1	-6	-195	-101	104*	44*
Nc1nonc1C(=O)NCCNCc1ccccc1OCc1ccccc1F	3	-4	2	-12	-67	-5	nt	nt
O=C(NCc1cccs1)c1ccc(N2CCCCC2)nc1	-2	7.7*	1	-9	-50	-66	86*	30*
CCOC(=O)c1sc(Nc2ccccc2Cl)nc1C	-3	9.9*	6	2	-60	-117	103*	40*
O=C(O)CC(SCC(=O)Nc1ccc(Cl)c(S(=O)(=O)N2CCOCC2)c1)C(=O)O (stereo not given)	4	0	-1	-2	-9	-15	nt	nt
O=c1nc(N/N=C/c2c[nH]c3ccccc23)cn[nH]1	-2	7.8*	-1	-4	48	-112	103*	24*
CN(C)CCCNC(=O)C[C@H]1CC[C@H](NS(=O)(=O)c2ccc(F)cc2)[C@@H](CO)O1	nt	nt	nt	nt	-14[16.7 µM]	nt	nt	nt
COC(=O)c1cccc(CC2(C)C(=O)Nc3cc(-c4ccccc4Cl)ccc32)c1 (stereo not given)	nt	17*	nt	10	90*	-100	58*	31*
O=C(Nc1cc(F)ccc1F)N[C@H]1C=C[C@H](CC(=O)N2CCc3ccccc3C2)O[C@@H]1CO	nt	nt	nt	nt	0[16.7 µM]	nt	nt	nt
COc1cccc(/C=N/Nc2nccnc2Cl)c1O	2	-9	nt	-5	-27	-159	nt	nt
Cc1nn(-c2nnc(NC3CCCCC3)nn2)c(C)c1Br	0	8.6*	-1	-2	-53	-93	124*	40*
CCOC(=O)c1[nH]c(C)c(CC(C)C)c1C	-4	8.5*	4	nt	nt	-33	40*	15*
COc1cc(OC)nc(Nc2nc(C(N)CCc3ccccc3)cs2)n1 (stereo not given)	nt	9.0*	nt	2	52	-1	21	17*
CCCN(C)C[C@@H]1Oc2cc(-c3ccc(F)cc3)ccc2S(=O)(=O)N([C@H](C)CO)C[C@@H]1C	nt	nt	nt	nt	-2[16.7 µM]	nt	nt	nt
CC(NC(=O)CSC(=S)N(C)C)C12CC3CC(CC(C3)C1)C2 (stereo not given)	3	9.4*	nt	-6	nt	-22	31*	14*
CCNc1cc2n(c(=O)n1)CCc1cc(OC)c(OC)cc1-2	9	9.9*	4	4	-30	-9	6	5
C[C@H](CO)N1C[C@H](C)[C@H](CN(C)C(=O)c2ccccc2)OCc2ccccc2-c2c(n(C)c3ccccc23)C1=O	1	8.5*	nt	-9	58*	-18	5	5
CCC(=O)N1C[C@@H](O)COC[C@H]2O[C@H](CC(=O)NCc3cc(F)cc(F)c3)CC[C@@H]21	nt	nt	nt	nt	-15[16.7 µM]	nt	nt	nt
O=[N+]([O-])c1cc(S(=O)(=O)C(F)(F)F)ccc1Sc1nc2ccccc2s1	0	13*	2	-2	nt	-11	-7	38*
c1ccc2oc(-c3ccn[nH]3)cc2c1	2	8.0*	1	-2	-45	-65	122*	38*
Nc1nc(SCc2ccc(Cl)cc2Cl)ns1	-1	7.9*	-1	-4	-43	-30	50*	15*
C=CCn1c(SCC(=O)Nc2ccccc2C)nc2sc(C)c(C)c2c1=O	2	2	-4	1	nt	-26	nt	nt
O=C(COc1ccc(F)cc1)Nc1ccc2c(c1)OCCO2	-5	7.7*	2	-3	-111	1	77*	22*
Cc1ccc(S(=O)(=O)Nc2ccc3c(c2)CC(=O)N([C@H](C)CO)C[C@@H](C)[C@@H](CN(C)Cc2ccc(Oc4ccccc4)cc2)O3)cc1	nt	nt	nt	nt	-27[16.7 µM]	nt	nt	nt
C[C@H](CO)N1C[C@H](C)[C@@H](CN(C)Cc2ccc(Oc3ccccc3)cc2)Oc2ccc(NC(=O)Nc3ccccc3)cc2CC1=O	nt	nt	nt	nt	0[16.7 µM]	nt	nt	nt
SMILES	V-ATPase pHluor	GAA850 FXN act	NR2E3 ag-1	GalR3 antagonist	HIV Env fusion	NR2E3 ag-2	GAA30 counter	FXN GAA850 conf
COC(=O)C1=C(C(=O)OC)[C@]2([C@@H]3CC=CCN[C@@H](Cc4ccccc4)C(=O)N3Cc3ccccc3)C=C[C@H]1O2	-3	9.1*	nt	-7	73*	-34	1	7
Cc1cccc(NC(=O)Nc2ccc(C#N)cc2)n1	-3	20*	-2	2	33	14	103*	105*
N#C/C(=C/c1ccc(N2CCOCC2)o1)c1ccc(Cl)cc1	-1	20*	1	1	-259	-10	119*	47*
COc1ccc(Nc2nc(N)nc(CSC(=S)N3CCOCC3)n2)cc1	3	7.6*	-1	-7	-2	-47	83*	32*
CC(C)Cn1cnc2c(SCc3ccccc3F)nc(N)nc21	-3	8.9*	nt	-2	-6	-95	95*	35*
COc1ccc(S(=O)(=O)Nc2ccc3c(c2)C(=O)N([C@@H](C)CO)C[C@@H](C)[C@H](CN(C)S(=O)(=O)c2c(C)noc2C)OCCCC[C@@H](C)O3)cc1	nt	nt	nt	nt	9[16.7 µM]	nt	nt	nt
CC[C@@]12C(=O)N(c3ccc(C)cc3)C(=O)N1[C@H](c1ccc(OC)cc1)[C@@H]1C(=O)N(C(C)(C)C)C(=O)[C@@H]12	0	12*	1	-6	80*	-20	33*	13*
Cc1cc(NC(=O)c2cc(-c3ccc(O)cc3)on2)no1	1	4	1	-7	-39	-38	nt	nt
CCC(=O)Nc1ccc2c(c1)OC[C@@H](C)N(C(C)=O)C[C@@H](C)[C@H](OC)CN(C)C2=O	nt	nt	nt	nt	22[16.7 µM]	nt	nt	nt
Cc1ccc(S(=O)(=O)Nc2ccc3c(c2)CC(=O)N([C@@H](C)CO)C[C@H](C)[C@@H](CN(C)S(C)(=O)=O)O3)cc1	nt	nt	nt	nt	7[16.7 µM]	nt	nt	nt
C[C@H](CO)N1C[C@H](C)[C@H](CN(C)C(=O)NC2CCCCC2)Oc2c(NC(=O)C3CCCCC3)cccc2C1=O	nt	nt	nt	nt	11[16.7 µM]	nt	nt	nt
CCC(=O)OCCNc1cc(Sc2nc3ccccc3s2)c2nonc2c1[N+](=O)[O-]	-3	-3	-1	-3	-156	9	nt	nt

Assay outcomes as filed in PubChem.
